Calls of active or inactive are those of the source. The calls are words filed in the database; no cut-off is given here.
Legend:
FLC clone 745 [1] = experiment: Inhibition of G9a/GLP in HMBA-stiumulated mouse FLC clone 745 cells assessed as increase in HBB protein expression at 10^-6 M after 48 hrs by Western blot analsysis; format: cell-based; details: dose 1.0 10^-6M
How it was run: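 MEL cells treated for 48 h with HMBA 5 × 10−3 M plus compound at 10−6 M. About 10^6 cells lysed in Tris/NaCl/2% SDS, sonicated, and protein quantified by BCA. 20 µg run on a 12% SDS-PAGE gel and transferred to PVDF. Membrane probed overnight at 4 °C with anti-hemoglobin β/γ/δ/ε, with β-tubulin as loading control, then HRP secondary for 1 h at room temperature.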

FLC clone 745 [2] = experiment: Induction of cell cycle arrest in HMBA-stimulated mouse FLC clone 745 cells assessed as accumulation cells at subG1 phase at 10^-6 M after 48 hrs by PI staining based flow cytometric analysis (reference value: 43.83%); format: functional; details: dose 1 10^-6M, at 1 µM
How it was run: (§1)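 MEL cells plated at 5 × 10^5 per well and synchronized by serum deprivation for 24 h. Cells then incubated with compound at 10−6 M, alone or with HMBA 5 × 10−3 M, for 24, 48 and 72 h. Fixed in 70% ethanol overnight at 4 °C, stained with propidium iodide, and DNA content measured by flow cytometry to assign subG1, G1, S, G2/M and >4N fractions.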

FLC clone 745 [3] = experiment: Induction of cell cycle arrest in HMBA-stimulated mouse FLC clone 745 cells assessed as accumulation cells at S phase at 10^-6 M after 72 hrs by PI staining based flow cytometric analysis (reference value: 19.52%); format: functional; details: dose 1 10^-6M, at 1 µM; how it was run: as §1
FLC clone 745 [4] = experiment: Induction of cell cycle arrest in mouse FLC clone 745 cells assessed as accumulation cells at G2/M phase at 10^-6 M after 48 hrs by PI staining based flow cytometric analysis (reference value: 28.15%); format: functional; details: dose 1 10^-6M, at 1 µM; how it was run: as §1
FLC clone 745 [5] = experiment: Induction of cell cycle arrest in HMBA-stimulated mouse FLC clone 745 cells assessed as accumulation cells at G2/M phase at 10^-6 M after 72 hrs by PI staining based flow cytometric analysis (reference value: 9.86%); format: functional; details: dose 1 10^-6M, at 1 µM; how it was run: as §1
FLC clone 745 [6] = experiment: Induction of cell cycle arrest in mouse FLC clone 745 cells assessed as accumulation cells at G2/M phase at 10^-6 M after 72 hrs by PI staining based flow cytometric analysis (reference value: 24.82%); format: functional; details: dose 1 10^-6M, at 1 µM; how it was run: as §1
FLC clone 745 [7] = experiment: Induction of cell cycle arrest in mouse FLC clone 745 cells assessed as accumulation cells at S phase at 10^-6 M after 72 hrs by PI staining based flow cytometric analysis (reference value: 24.02%); format: functional; details: dose 1 10^-6M, at 1 µM; how it was run: as §1
FLC clone 745 [8] = experiment: Induction of cell cycle arrest in mouse FLC clone 745 cells assessed as accumulation cells at G1/G0 phase at 10^-6 M after 24 hrs by PI staining based flow cytometric analysis (reference value: 19.61%); format: functional; details: dose 1 10^-6M, at 1 µM; how it was run: as §1
FLC clone 745 [9] = experiment: Induction of cell cycle arrest in mouse FLC clone 745 cells assessed as accumulation cells at G2/M phase at 10^-6 M after 24 hrs by PI staining based flow cytometric analysis (reference value: 14.35%); format: functional; details: dose 1 10^-6M, at 1 µM; how it was run: as §1
FLC clone 745 [10] = experiment: Induction of cell cycle arrest in mouse FLC clone 745 cells assessed as accumulation cells at > 4N phase at 10^-6 M after 48 hrs by PI staining based flow cytometric analysis (reference value: 7.11%); format: functional; details: dose 1 10^-6M, at 1 µM; how it was run: as §1
K562 [11] = experiment: Induction of apoptosis in human K562 cells assessed as effect on caspase-8 mRNA expression level at 1 to 10 uM cells after 48 hrs by qPCR analysis; format: toxicity, cell-based; details: k562, 48 h, dose 1-10 µM
How it was run: (§2)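 K562 cells at 10^5 cells/ml grown without compound (control) or with 10−6 M or 10−5 M compound for 48 h. Total RNA isolated, then checked by gel electrophoresis and spectrophotometry. Transcripts quantified by qPCR.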

FLC clone 745 [12] = experiment: Induction of cell cycle arrest in mouse FLC clone 745 cells assessed as accumulation cells at > 4N phase at 10^-6 M after 24 hrs by PI staining based flow cytometric analysis (reference value: 13.47%); format: functional; details: dose 1 10^-6M, at 1 µM; how it was run: as §1
K562 [13] = experiment: Induction of apoptosis in human K562 cells assessed as effect on Bcl-2 mRNA expression level at 1 to 10 uM cells after 48 hrs by qPCR analysis; format: toxicity, cell-based; details: k562, 48 h, dose 1-10 µM; how it was run: as §2
FLC clone 745 [14] = experiment: Induction of cell cycle arrest in mouse FLC clone 745 cells assessed as accumulation cells at G1/G0 phase at 10^-6 M after 72 hrs by PI staining based flow cytometric analysis (reference value: 26.4%); format: functional; details: dose 1 10^-6M, at 1 µM; how it was run: as §1
FLC clone 745 [15] = experiment: Induction of cell cycle arrest in HMBA-stimulated mouse FLC clone 745 cells assessed as accumulation cells at S phase at 10^-6 M after 24 hrs by PI staining based flow cytometric analysis (reference value: 21.59%); format: functional; details: dose 1 10^-6M, at 1 µM; how it was run: as §1
FLC clone 745 [16] = experiment: Induction of cell cycle arrest in mouse FLC clone 745 cells assessed as accumulation cells at subG1 phase at 10^-6 M after 72 hrs by PI staining based flow cytometric analysis (reference value: 9.87%); format: functional; details: dose 1 10^-6M, at 1 µM; how it was run: as §1

SMILES: COc1cc2c(cc1OCCCN1CCCC1)N=C(N)C21CCC1
- inhibition (FLC clone 745 [1]): Active
- Activity (FLC clone 745 [2]): 50.9%
- Activity (FLC clone 745 [3]): 19.84%
- Activity (FLC clone 745 [4]): 22.21%
- Activity (FLC clone 745 [5]): 6.21%
- Activity (FLC clone 745 [6]): 11.32%
- Activity (FLC clone 745 [7]): 23.1%
- Activity (FLC clone 745 [8]): 20.43%
- Activity (FLC clone 745 [9]): 9.04%
- Activity (FLC clone 745 [10]): 9.4%
- Activity (K562 [11]): Non-Toxic
- Activity (FLC clone 745 [12]): 9.49%
- Activity (K562 [13]): Non-Toxic
- Activity (FLC clone 745 [14]): 14.22%
- Activity (FLC clone 745 [15]): 1.26%
- Activity (FLC clone 745 [16]): 39.53%

From ChEMBL document CHEMBL5712920, “The histone methyltransferase inhibitor A-366 enhances hemoglobin expression in erythroleukemia cells upon co-exposure with chemical inducers in culture” (J Biol Res (Thessalon), 2021)
